Results: BindingDB's records for doi:10.1016/j.ejmech.2018.08.004 (The University of Queensland, 2018)

Key:
[1] = target: T1, Tartrate-resistant acid phosphatase type 5 (Sus scrofa, UniProt P09889); experiment: Competitive inhibition of pig purple acid phosphatase Fe(3)Fe(2) state assessed as enzyme-inhibitor complex using pNPP as substrate by UV/Vis spectrophotometric method
T1 sequence (P09889 whole entry): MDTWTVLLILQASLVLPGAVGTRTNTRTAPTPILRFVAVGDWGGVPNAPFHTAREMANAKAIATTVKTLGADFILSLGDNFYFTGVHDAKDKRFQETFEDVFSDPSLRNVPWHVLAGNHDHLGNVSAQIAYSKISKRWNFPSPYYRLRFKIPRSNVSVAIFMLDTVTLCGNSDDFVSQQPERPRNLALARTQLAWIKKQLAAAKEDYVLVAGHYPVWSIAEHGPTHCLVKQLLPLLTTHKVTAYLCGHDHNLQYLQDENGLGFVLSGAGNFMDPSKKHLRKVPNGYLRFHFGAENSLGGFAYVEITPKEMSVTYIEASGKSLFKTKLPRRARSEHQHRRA
Outline: (§1)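 Pig PAP was from sow uterine fluid and pre-reduced to Fe(III)Fe(II) with 0.77 mM β-mercaptoethanol (10 min, 37 °C); rkbPAP was purified from red kidney beans. Assays ran at 25 °C, pH 4.9 (0.1 M acetate, 25% DMSO) with 12 nM enzyme, pNPP 1–12.5 mM and inhibitor 50–300 μM. p-Nitrophenol was read at 405 nm. Kic and Kiuc came from non-linear fit to the general inhibition equation.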

[2] = target: T2, Fe(3+)-Zn(2+) purple acid phosphatase (Phaseolus vulgaris, UniProt P80366); experiment: Competitive inhibition of red kidney bean purple acid phosphatase Fe(3)Fe(2) state assessed as enzyme-inhibitor complex using pNPP as substrate by UV/Vis spectrophotometric method; outline: as §1
T2 sequence (P80366 whole entry): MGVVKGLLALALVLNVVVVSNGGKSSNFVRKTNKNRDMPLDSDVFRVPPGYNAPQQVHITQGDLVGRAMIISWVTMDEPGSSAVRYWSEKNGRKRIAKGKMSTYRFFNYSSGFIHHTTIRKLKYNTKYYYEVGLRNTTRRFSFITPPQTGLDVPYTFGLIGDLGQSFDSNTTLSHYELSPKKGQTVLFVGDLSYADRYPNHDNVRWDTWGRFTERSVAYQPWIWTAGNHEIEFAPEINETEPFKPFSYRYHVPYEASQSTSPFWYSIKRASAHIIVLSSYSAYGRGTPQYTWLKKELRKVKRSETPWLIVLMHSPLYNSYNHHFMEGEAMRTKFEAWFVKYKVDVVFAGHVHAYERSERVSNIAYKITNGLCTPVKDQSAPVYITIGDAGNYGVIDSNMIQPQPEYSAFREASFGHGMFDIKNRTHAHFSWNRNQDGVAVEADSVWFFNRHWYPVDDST

## O=C(O)c1csc(-c2cccc3ccccc23)n1
[1]
  Ki: 33 µM
[2]
  Ki: 185 µM

## Cc1ccc(-c2nc(C(=O)O)cs2)cc1
[1]
  Ki: 42 µM
[2]
  Ki: 340 µM

## O=C(O)c1csc(-c2ccccc2)n1
[1]
  Ki: 190 µM

## O=C(O)c1csc(-c2ccccc2Cl)n1
[1]
  Ki: 630 µM
[2]
  Ki: 920 µM

## COc1ccc(-c2nc(C(=O)O)cs2)cc1
[1]
  Ki: 120 µM
[2]
  Ki: 400 µM

## O=C(O)c1csc(-c2ccc(Cl)cc2)n1
[1]
  Ki: 49 µM
[2]
  Ki: 530 µM
